Measured values reported in ChEMBL document CHEMBL1165943, “Design and synthesis of new anticancer pyrimidines with multiple-kinase inhibitory effect” (Bioorg Med Chem, 2010).
The source made the active and inactive calls. The calls are words filed in the database; no cut-off is given here.

Key:
SK-OV-3 = experiment: Cytotoxicity against human SKOV3 cells assessed as cell growth at 10 uM after 48 hrs by sulforhodamine B assay; assay type: functional; details: SK-OV-3, 48 h, read-out: Activity
OVCAR-5 [1] = experiment: Cytotoxicity against human OVCAR5 cells assessed as cell growth at 100 nM after 48 hrs by sulforhodamine B assay; assay type: functional; details: OVCAR-5, 48 h, read-out: Activity
HCT-116 = experiment: Cytotoxicity against human HCT116 cells assessed as cell growth at 0.01 uM after 48 hrs by sulforhodamine B assay; assay type: functional; details: HCT-116, 48 h, read-out: Activity
T47D = experiment: Cytotoxicity against human T47D cells assessed as cell growth at 100 nM after 48 hrs by sulforhodamine B assay; assay type: functional; details: read-out: Activity
DU-145 = experiment: Cytotoxicity against human DU145 cells assessed as cell growth at 10 uM after 48 hrs by sulforhodamine B assay; assay type: functional; details: DU-145, 48 h, read-out: Activity
EKVX = experiment: Cytotoxicity against human EKVX cells assessed as cell growth at 0.001 uM after 48 hrs by sulforhodamine B assay; assay type: functional; details: read-out: Activity
HL-60(TB) [2] = experiment: Cytotoxicity against human HL-60(TB) cells assessed as cell growth at 0.01 uM after 48 hrs by sulforhodamine B assay; assay type: functional; details: HL-60, 48 h, read-out: Activity
Method in brief: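 Five-concentration HL-60(TB) test in RPMI 1640 with 5% FBS and 2 mM L-glutamine. Cells are plated at 5,000–40,000/well and a TCA-fixed time-zero plate is read at drug addition after 24 h. Drug is dissolved in DMSO and given as five 10-fold or ½log dilutions for 48 h at 37 °C, 5% CO2. Settled cells are fixed with TCA, stained with SRB and read at 515 nm.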

MDA-MB-231 = experiment: Cytotoxicity against human MDA-MB-231 cells assessed as cell growth at 0.001 uM after 48 hrs by sulforhodamine B assay; assay type: functional; details: MDA-MB-231, 48 h, read-out: Activity
UO-31 = experiment: Cytotoxicity against human UO31 cells assessed as cell growth at 0.001 uM after 48 hrs by sulforhodamine B assay; assay type: functional; details: UO-31, 48 h, read-out: Activity
HT-29 = experiment: Cytotoxicity against human HT-29 cells assessed as cell growth at 0.01 uM after 48 hrs by sulforhodamine B assay; assay type: functional; details: HT-29, 48 h, read-out: Activity
HCT-15 [3] = experiment: Cytotoxicity against human HCT15 cells assessed as cell growth at 100 nM after 48 hrs by sulforhodamine B assay; assay type: functional; details: HCT-15, 48 h, read-out: Activity
SF-295 = experiment: Cytotoxicity against human SF295 cells assessed as cell growth at 0.01 uM after 48 hrs by sulforhodamine B assay; assay type: functional; details: SF-295, 48 h, read-out: Activity
Malme-3M = experiment: Cytotoxicity against human MALME-3M cells assessed as cell growth at 100 nM after 48 hrs by sulforhodamine B assay; assay type: functional; details: read-out: Activity
OVCAR-5 [4] = experiment: Cytotoxicity against human OVCAR5 cells assessed as cell growth at 1 uM after 48 hrs by sulforhodamine B assay; assay type: functional; details: OVCAR-5, 48 h, read-out: Activity
OVCAR-3 = experiment: Cytotoxicity against human OVCAR-3 cells assessed as cell growth at 0.001 uM after 48 hrs by sulforhodamine B assay; assay type: functional; details: OVCAR-3, 48 h, read-out: Activity
HL-60(TB) [5] = experiment: Growth inhibition of human HL-60(TB) cells after 48 hrs by sulforhodamine B assay; assay type: functional, cell-based; details: HL-60, 48 h; for CC50: read-out: LC50 (the source's name)
Method in brief: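 HL-60(TB) suspension cells in RPMI 1640 with 5% FBS receive five 10-fold or ½log drug dilutions from DMSO stock for 48 h at 37 °C, 5% CO2. Settled cells are TCA-fixed, SRB-stained and read at 515 nm against a time-zero plate. […] is solved from [(Ti−Tz)/(C−Tz)]×100 = 50.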

A498 [6] = experiment: Cytotoxicity against human A498 cells assessed as cell growth at 10 uM after 48 hrs by sulforhodamine B assay; assay type: functional; details: A498, 48 h, read-out: Activity
Method in brief: (§1)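 Cells grown in RPMI 1640 with 5% FBS and 2 mM L-glutamine, seeded at 5,000–40,000 cells/well by doubling time. Time-zero plates TCA-fixed after 24 h. Five concentrations (10-fold or half-log dilutions from DMSO stock) added; 48 h at 37 °C, 5% CO2. Cold TCA fixation (final 10%, 60 min, 4 °C), 0.4% SRB stain, dye solubilized in 10 mM trizma base, A515.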

CAKI-1 [7] = experiment: Cytotoxicity against human Caki1 cells assessed as cell growth at 10 uM after 48 hrs by sulforhodamine B assay; assay type: functional; details: CAKI-1, 48 h, read-out: Activity; method in brief: as §1
HCT-15 [8] = experiment: Growth inhibition of human HCT15 cells after 48 hrs by sulforhodamine B assay; assay type: functional, cell-based; details: HCT-15, 48 h; for CC50: read-out: LC50 (the source's name)
Method in brief: (§2)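 Cells grown in RPMI 1640 with 5% FBS and 2 mM L-glutamine, seeded at 5,000–40,000 cells/well according to doubling time. After 24 h, time-zero plates are TCA-fixed. Five concentrations (10-fold or ½log dilutions, DMSO stocks) are applied for 48 h at 37 °C, 5% CO₂. Cells are TCA-fixed, SRB-stained and read at 515 nm. IC₅₀ is taken from [(Ti−Tz)/(C−Tz)]×100 = 50.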

HOP-62 = experiment: Cytotoxicity against human HOP62 cells assessed as cell growth at 100 nM after 48 hrs by sulforhodamine B assay; assay type: functional; details: HOP-62, 48 h, read-out: Activity
A498 [9] = experiment: Cytotoxicity against human A498 cells assessed as cell growth at 0.001 uM after 48 hrs by sulforhodamine B assay; assay type: functional; details: A498, 48 h, read-out: Activity; method in brief: as §1
MDA-MB-435 = experiment: Cytotoxicity against human MDA-MB-435 cells assessed as cell growth at 100 nM after 48 hrs by sulforhodamine B assay; assay type: functional; details: MDA-MB-435, 48 h, read-out: Activity
HOP-92 = experiment: Growth inhibition of human HOP92 cells after 48 hrs by sulforhodamine B assay; assay type: functional, cell-based; method in brief: as §2
CAKI-1 [10] = experiment: Growth inhibition of human Caki1 cells after 48 hrs by sulforhodamine B assay; assay type: functional, cell-based; details: CAKI-1, 48 h
Method in brief: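 Five-dose SRB assay. Cells in RPMI 1640 with 5% FBS and 2 mM L-glutamine were seeded at 5,000–40,000 cells/well, with a TCA-fixed time-zero plate (Tz) taken at 24 h. Compound stocks were in DMSO, serially diluted 10-fold or ½-log to five concentrations, and incubated 48 h at 37 °C. Plates were stained with SRB and read at 515 nm. IC₅₀ was taken where [(Ti−Tz)/(C−Tz)]×100 = 50.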

NCI/ADR-RES = experiment: Growth inhibition of human NCI/ADR-RES cells after 48 hrs by sulforhodamine B assay; assay type: functional, cell-based; details: for CC50: read-out: LC50 (the source's name); method in brief: as §2
[11] = Homo sapiens, NCI/ADR-RES, 48 h

CC(=O)c1ccccc1-c1ccc(-c2ccnc(NC(=O)Nc3cc(N4CCOCC4)cc(C(F)(F)F)c3)n2)cn1
growth at 10 µM (SK-OV-3): 41% | growth at 0.1 µM (OVCAR-5 [1]): 91% | growth at 0.01 µM (HCT-116): 95% | growth at 0.1 µM (T47D): 8.3% | growth at 10 µM (DU-145): 59% | growth at 0.001 µM (EKVX): 95% | growth at 0.01 µM (HL-60(TB) [2]): 87% | growth at 0.001 µM (MDA-MB-231): 101% | growth at 0.001 µM (UO-31): 85% | growth at 0.01 µM (HT-29): 105% | growth at 0.1 µM (HCT-15 [3]): 92% | growth at 0.01 µM (SF-295): 90% | growth at 0.1 µM (Malme-3M): 78% | growth at 1 µM (OVCAR-5 [4]): 96% | growth at 0.001 µM (OVCAR-3): 107% | GI50 (HL-60(TB) [5]): > 100 µM | IC50 (HL-60(TB) [5]): > 100 µM | TGI (HL-60(TB) [5]): > 100 µM | CC50 (HL-60(TB) [5]): > 100 µM | growth at 10 µM (A498 [6]): 98% | growth at 10 µM (CAKI-1 [7]): 86% | GI50 (HCT-15 [8]): > 100 µM | IC50 (HCT-15 [8]): > 100 µM | TGI (HCT-15 [8]): > 100 µM | CC50 (HCT-15 [8]): > 100 µM | growth at 0.1 µM (HOP-62): 100% | growth at 0.001 µM (A498 [9]): 85% | growth at 0.1 µM (MDA-MB-435): 92% | TGI (HOP-92): inactive | GI50 (HOP-92; Homo sapiens, HOP-92, 48 h): 4.29 µM | IC50 (HOP-92; Homo sapiens, HOP-92, 48 h, read-out: IC50): 2950 nM | CC50 (HOP-92; Homo sapiens, HOP-92, 48 h, read-out: LC50 (the source's name)): > 100 µM | GI50 (CAKI-1 [10]): 6.89 µM | IC50 (CAKI-1 [10]): > 100000 nM | LC50 (lethal concentration 50%) (CAKI-1 [10]): > 100 µM | TGI (CAKI-1 [10]): > 100 µM | TGI (NCI/ADR-RES; [11]): > 100 µM | CC50 (NCI/ADR-RES; [11]): > 100 µM | IC50 (NCI/ADR-RES; nci/adr-res): Not Active

CC(=O)Nc1cccc(-c2ccc(-c3ccnc(NC(=O)Nc4cc(C(F)(F)F)cc(C(F)(F)F)c4)n3)cn2)c1.Cl
growth at 10 µM (SK-OV-3): -63% | growth at 0.1 µM (OVCAR-5 [1]): 97% | growth at 0.01 µM (HCT-116): 85% | growth at 0.1 µM (T47D): 42% | growth at 10 µM (DU-145): -93% | growth at 0.001 µM (EKVX): 90% | growth at 0.01 µM (HL-60(TB) [2]): 90% | growth at 0.001 µM (MDA-MB-231): 102% | growth at 0.001 µM (UO-31): 90% | growth at 0.01 µM (HT-29): 100% | growth at 0.1 µM (HCT-15 [3]): 90% | growth at 0.01 µM (SF-295): 94% | growth at 0.1 µM (Malme-3M): 93% | growth at 1 µM (OVCAR-5 [4]): 62% | growth at 0.001 µM (OVCAR-3): 101% | GI50 (HL-60(TB) [5]): 3.78 µM | IC50 (HL-60(TB) [5]): 3.78 µM | TGI (HL-60(TB) [5]): 96.1 µM | CC50 (HL-60(TB) [5]): > 100 µM | growth at 10 µM (A498 [6]): -77% | growth at 10 µM (CAKI-1 [7]): -36% | GI50 (HCT-15 [8]): 3.62 µM | IC50 (HCT-15 [8]): 3.62 µM | TGI (HCT-15 [8]): 15 µM | CC50 (HCT-15 [8]): 45.1 µM | growth at 0.1 µM (HOP-62): 100% | growth at 0.001 µM (A498 [9]): 95% | growth at 0.1 µM (MDA-MB-435): 89% | LC50 (HOP-92): inactive | TGI (HOP-92): inactive | IC50 (HOP-92; hop-92): Not Active | GI50 (CAKI-1 [10]): 2.37 µM | IC50 (CAKI-1 [10]): 2370 nM | LC50 (lethal concentration 50%) (CAKI-1 [10]): > 100 µM | TGI (CAKI-1 [10]): 8.34 µM | GI50 (NCI/ADR-RES; [11]): 3.66 µM | TGI (NCI/ADR-RES; [11]): 47.4 µM | IC50 (NCI/ADR-RES; Homo sapiens, NCI/ADR-RES, 48 h, read-out: IC50): 3.66 µM | CC50 (NCI/ADR-RES; [11]): > 100 µM
